SMARCA2 activ = SMARCA2 (BRM) function activators, primary screen, cell-based, luminescence, high throughput; AID 652017, 2013; MG213 cells, MMTV-luciferase reporter, dexamethasone, overnight; activation, % at 9.1 µM; 1% of 370,000 active; in the data active = activation above about 7.8%;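 also: 0% = vehicle wells and 100% = reference activator wells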
Lipid droplet = inhibitors of hepatocyte lipid droplet formation, primary screen, imaging, high-throughput imaging, BODIPY stain; inhibition, % at 6.5 µM; AID 1656, 2009; 0.4% of 240,000 active; AML12 mouse hepatocytes, oleate lipid droplets;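 active = lipid droplet intensity inhibited by at least 50%, with more than 500 cells counted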
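Material – AML12 mouse liver cells · Also added – oleate loading, 100 µM · Compound dosing – 6.5 µM single-point dosing · Times – overnight treatment with compound plus oleate · Measured by – fluorescence imaging, 20x objective, two fields per well · Read-out – percent inhibition of filter-corrected integrated lipid droplet intensity per well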
AHR act = AHR activators, primary screen, cell-based, luminescence, luciferase reporter, human. Aryl hydrocarbon receptor (Homo sapiens), P35869. AHR-responsive luciferase reporter cells. activation, % at 5 µM. 2.5% of 320,000 active; in the data active = activation above about 47%;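 also: 0% = vehicle wells and 100% = reference agonist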
SR-BI uptake up = activators of SR-BI mediated DiI-HDL uptake, primary screen, ldlA[mSR-BI] CHO cells, DiI fluorescence; 3 h; 100 = double the neutral-control signal; activation, % at 12.5 µM; 0.096% of 320,000 active; AID 504775, 2011;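 active = mean replicate activation of at least 60% and every replicate at or above 60%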;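 also: 0% = median plate neutral-control signal and 100% = twice that signal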
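Test system: SR-BI-overexpressing, LDLR-lacking CHO cells; Medium: Ham's F12 with 0.5% BSA, HEPES 25 mM, pH 7.4; Schedule: 3 h, 37 °C; Technique: bottom-read fluorescence, 550/595 nm.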
CR mimetic SO = reduction of superoxide in aged yeast, primary screen, HTS; 0.18% of 330,000 active; S. cerevisiae aged cells, superoxide DHE fluorescence; hits give low values; superoxide response (% of plate mean), % at 10 µM;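 active = superoxide response under a set limit, about three screen SD below normal, cut at about 65% in these data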;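 also: yeast aged for seven days with compound at 30 °C before DHE staining; 100% = average MFI of all compound-treated wells on the plate with controls excluded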
SR-BI DiI inh = inhibitors of SR-BI mediated HDL lipid uptake, primary screen, ldlA[mSR-BI] cells, fluorescence, single point; Scavenger receptor class B member 1 (Mus musculus), Q61009; ldlA[mSR-BI] CHO cells, DiI-HDL uptake fluorescence, 3 h; inhibition, % at 12.5 µM; 0.96% of 320,000 active; AID 488896, 2010;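 active = mean replicate inhibition of at least 70% and a set share of replicates each scoring 70 or more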;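 also: 0% = median of neutral control wells and 100% = median of positive control wells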
Target sequence (Q61009 whole entry, looked up): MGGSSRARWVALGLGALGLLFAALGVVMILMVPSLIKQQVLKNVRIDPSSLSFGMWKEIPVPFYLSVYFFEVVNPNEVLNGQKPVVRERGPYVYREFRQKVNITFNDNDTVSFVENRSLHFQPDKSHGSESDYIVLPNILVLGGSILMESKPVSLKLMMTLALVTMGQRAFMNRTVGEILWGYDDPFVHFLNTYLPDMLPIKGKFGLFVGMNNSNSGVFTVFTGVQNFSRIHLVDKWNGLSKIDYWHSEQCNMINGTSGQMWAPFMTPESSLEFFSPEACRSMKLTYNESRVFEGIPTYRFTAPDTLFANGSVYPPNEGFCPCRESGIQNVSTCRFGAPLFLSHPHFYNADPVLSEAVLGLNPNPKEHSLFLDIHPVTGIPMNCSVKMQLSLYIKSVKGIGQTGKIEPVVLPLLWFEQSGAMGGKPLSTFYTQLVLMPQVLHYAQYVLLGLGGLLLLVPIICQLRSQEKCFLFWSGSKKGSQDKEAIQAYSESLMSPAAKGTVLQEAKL
SMARCA2 act conf = SMARCA2 (BRM) function activators, confirmation, cell-based, luminescence, triplicate; MG213 cells, MMTV-luciferase with dexamethasone, overnight; MG213 cells expressing E1A, Rb sequestered; DMSO wells 0%, reference activator 100%; shares compounds with SMARCA2 activ; activation, % at 9.1 µM; 30% of 3,500 active;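 active = activation above its plate's cutoff, the mean activation of tested wells plus 3 SD, cut at about 7.9% in these data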
VP16 Luc act = GAL4-VP16 luciferase reporter activation, counter-screen for SMARCA2 (BRM) activator project, cell-based, pG5luc, luminescence, high throughput; shares compounds with SMARCA2 activ; HEK293 GAL4-VP16 pG5luc reporter; scaled: DMSO wells 0%, SAHA wells 100%; activation, % at 9.1 µM; 41% of 3,500 active;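 active = activation above the solvent-only control well mean plus 3 SD, averaged across control plates, cut at about 5.2% in these data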
* = called active by the depositor; . = not tested or not shown. Sampled rows, rich in hits. Any-hit rate of the full collection: about 4.3%.

SMILES	SMARCA2 activ	Lipid droplet	AHR act	SR-BI uptake up	CR mimetic SO	SR-BI DiI inh	SMARCA2 act conf	VP16 Luc act
COc1ccc(C(C(=O)N(C)C2CCCC2)N(Cc2ccc(F)cc2)C(=O)c2ncn[nH]2)cc1OC (stereo unspecified)	-5.8	.	.	.	.	.	.	.
CSc1cccc(NC(=O)/C=C/c2ccc(Cl)cc2)c1	0.9	.	2.9	-48.0	105.4	48.0	.	.
CCOC(=O)C1CCCN(C(=O)c2cc3c(-c4cccc(OC)c4)nn(C)c3s2)C1 (stereo unspecified)	-2.1	-23.1	-0.5	-14.2	93.6	14.2	.	.
O=C(Nc1cccc(S(=O)(=O)NC2=NCCCCC2)c1)c1cc(-c2ccc(Cl)cc2)nc2ccccc12	-3.6	-0.7	18.7	-44.9	90.2	44.9	.	.
O=C(NCCc1ccccc1)c1cnc2sccn2c1=O	9.6*	-1.1	8.3	10.6	84.2	-10.6	8.3*	9.4*
COc1ccc(NC(=S)NNC(=O)c2cccs2)cc1	8.8*	1.4	2.0	6.6	90.9	-6.6	0.3	4.2
COc1ccc(Cl)cc1C(=O)NNC(=O)c1cccs1	12.3*	.	11.0	0.7	128.5	-0.7	2.5	4.8
COCCNC(=S)Nc1cccc2cnccc12	0.6	21.5	1.1	9.0	90.8	-9.0	.	.
CC(C)C[C@H]1COc2cc(Br)ccc2S(=O)(=O)N1Cc1ccc(F)cc1F	6.1	.	.	.	.	.	.	.
C/C(=N/NC(=O)c1ccc(Br)o1)c1cccc(NC(=O)c2ccc(C)o2)c1	12.9*	1.9	51.4*	-18.6	94.2	18.6	-0.5	2.8
Cc1ccc(C(C#N)=Cc2ccc3c(c2)OCO3)cc1	13.5*	.	.	.	.	.	1.6	10.7*
CCOc1ccc(C=Nn2c(-c3cccc(OC(C)C)c3)n[nH]c2=S)cc1	-3.3	.	.	.	.	.	.	.
COc1cc(/C=N/NC(=O)c2nc(C)cc(C)n2)ccc1O	8.9*	21.4	7.2	-4.6	91.7	4.6	2.3	0.3
COCc1cc(C)nc(N/N=C/c2ccc(Cl)c(Cl)c2)c1C#N	8.3*	18.9	0.8	3.9	85.3	-3.9	-2.2	-0.3
O=C(N/N=C/c1ccccc1C(F)(F)F)c1ccc(O)cc1	8.3*	6.7	4.1	-48.9	114.0	48.9	2.3	9.4*
CS(=O)(=O)Nc1ccc(C2=NN(S(C)(=O)=O)C(c3ccc4c(c3)OCO4)C2)cc1 (stereo unspecified)	10.1*	7.4	13.7	-18.7	104.4	18.7	15.6*	6.6*
CCCCC(=O)Nc1nn(CC(C)C)c2nc3ccccc3cc12	0.0	17.7	38.7	-17.1	103.9	17.1	.	.
CNc1cc(C)nc(N2CCOCC2)n1	8.7*	15.9	0.0	21.3	96.6	-21.2	-1.1	0.7
O=C(Nc1ncc(Cc2ccccc2)s1)C1CCCO1 (stereo unspecified)	12.4*	-2.8	3.3	.	96.6	.	10.6*	8.6*
NC1=NC(=O)/C(=C/C=C/c2cccs2)S1	16.4*	.	2.2	9.9	97.5	-9.9	8.6*	5.8*
O=C(NC1CCCCN(Cc2cccc(Cl)c2)C1=O)c1ccc(-c2ccccc2)cc1 (stereo unspecified)	-5.0	.	.	.	.	.	.	.
Cc1occc1C(=O)NNC(=O)c1ccccc1C(=O)O	11.6*	-3.4	-0.8	35.2	96.6	-35.2	4.7	5.0
C=CCc1cccc(/C=N/NC(=O)CNc2cccc3ccccc23)c1O	-3.9	9.0	42.3	-28.3	107.2	28.3	.	.
CCOC(=O)CNC(=S)N1CCn2c(nc3ccccc32)C1	9.8*	4.4	18.8	-6.1	76.8	6.1	-2.3	0.3
CC(C)(C)n1nc(C2CC2)c(Br)c1NC(=O)c1ccccc1Cl	-4.0	.	.	.	.	.	.	.
SMILES	SMARCA2 activ	Lipid droplet	AHR act	SR-BI uptake up	CR mimetic SO	SR-BI DiI inh	SMARCA2 act conf	VP16 Luc act
CN1CCCCC(NC(=O)c2cccc(F)c2)C1=O (stereo unspecified)	-0.7	.	.	.	.	.	.	.
O=C(Nc1nc(-c2ccc(Cl)s2)cs1)c1ccco1	-1.3	-30.3	1.0	-18.1	112.6	18.1	.	.
Clc1ccc(CO/N=C2\CCCc3nonc32)cc1	12.9*	19.7	23.8	45.9	106.5	-45.9	8.1*	4.0
CCOC(=O)C1=CCN(S(=O)(=O)c2ccccc2Cl)C1c1ccc(Cl)cc1 (stereo unspecified)	-2.4	.	.	.	.	.	.	.
Cn1ccc(NC(=O)c2ccc(Cl)cc2Cl)n1	8.6*	.	0.7	-3.8	115.4	3.8	5.5	10.4*
Cc1cc(C(=O)CN2C(=O)NC3(CCCC3)C2=O)c(C)n1-c1ccc2c(c1)OCO2	9.4*	-23.7	21.5	45.1	102.2	-45.1	-2.3	1.7
O=C(Nc1ccc(Cl)cc1)C1C2CCC3C(CCC21)C3(Cl)Cl (stereo unspecified)	1.2	.	.	-13.5	.	13.5	.	.
N#Cc1c(NC(=S)NC(=O)C2CCCC2)sc2c1CCCCC2	13.1*	-4.2	37.6	-19.6	94.3	19.6	-1.4	3.0
Brc1ccc(-c2noc(COc3ccc4ccccc4c3)n2)o1	-1.6	.	7.4	-4.6	99.7	4.6	.	.
COc1ccc2cc(-c3ccccc3)c(=O)oc2c1	9.7*	3.4	-4.9	14.5	89.4	-14.5	3.2	9.2*
CCOC(=O)CCCCCN1C(=O)c2cccc3cccc(c23)C1=O	-0.4	11.1	-2.2	34.4	106.0	-34.4	.	.
CC(C)COc1ccc(-c2nnn(CC(=O)N3CCCC3)n2)cc1	9.9*	-13.3	1.9	6.9	102.8	-6.9	5.8	8.2*
O=C(C(=O)N1CCC(CNC(=O)c2sc3ccccc3c2Cl)CC1)c1cccs1	-7.8	.	.	.	.	.	.	.
COc1cccc(-c2csc(N3CCN(C(=S)Nc4ccccc4Cl)CC3)n2)c1	-0.5	.	10.5	-13.7	118.2	13.7	.	.
Cc1ccn(-c2ccc(NC(=O)c3cccs3)cc2)n1	8.0*	-3.8	-4.9	9.0	110.2	-9.0	9.0*	7.9*
Cc1nonc1C(=O)N/N=C/c1ccc(O)c(O)c1	9.0*	2.6	25.2	27.8	98.6	-27.8	-0.4	2.7

Screening data as filed in PubChem.
